Laboratory results from ChEMBL document CHEMBL4020814, “Synthesis, Binding Mode, and Antihyperglycemic Activity of Potent and Selective (5-Imidazol-2-yl-4-phenylpyrimidin-2-yl)[2-(2-pyridylamino)ethyl]amine Inhibitors of Glycogen Synthase Kinase 3” (J Med Chem, 2017).
Blank lines part the entries; values can stand above or below the compound they belong to. The source made the active and inactive calls. The rule behind the calls is not given here.

Tests used:
[1] = system: Rattus norvegicus; assay: Toxicity in diabetic ZDF rat assessed as increase in beta-catenin mRNA levels in brain administered at 130 mg/kg/day infused over 20 hrs; type: organism-based; conditions: in vivo
[2] = Half life in diabetic ZDF fa/fa rat at 8 mg/kg administered 4.5 and 0.5 hrs prior to oral glucose challenge; type: ADME, organism-based; conditions: in vivo
[3] = system: Rattus norvegicus; assay: Toxicity in diabetic ZDF rat assessed as increase in beta-catenin mRNA levels in adipose tissue administered at 130 mg/kg/day infused over 20 hrs; type: organism-based; conditions: in vivo
[4] = Half life in po dosed diabetic ZDF rat; type: ADME, organism-based; conditions: in vivo
[5] = system: Rattus norvegicus; assay: Effect on plasma insulin level in lean ZDF fa/fa rat at 30 mg/kg dosed at 4.5 and 0.5 hrs prior to oral glucose challenge measured at 60 mins (reference value: 0.3 +/- 0.1 ng/ml); type: ADME, organism-based; conditions: in vivo, 1 h
[6] = system: Rattus norvegicus; assay: Toxicity in diabetic ZDF rat assessed as increase in beta-catenin mRNA levels in colon administered at 130 mg/kg/day infused over 20 hrs; type: organism-based; conditions: in vivo
[7] = system: Rattus norvegicus; assay: Toxicity in diabetic ZDF rat assessed as increase in cyclin D1 mRNA levels in liver administered at 130 mg/kg/day infused over 20 hrs; type: organism-based; conditions: in vivo
[8] = Plasma concentration in diabetic db/db mouse at 30 mg/kg administered at 4.5 and 0.5 hrs prior to oral glucose challenge measured 20 mins post second dose; conditions: plasma
[9] = system: Rattus norvegicus; assay: Effect on plasma insulin level in lean ZDF fa/fa rat at 30 mg/kg dosed at 4.5 and 0.5 hrs prior to oral glucose challenge measured at 25 mins (reference value: 0.4 +/- 0.1 ng/ml); type: ADME, organism-based; conditions: in vivo
[10] = system: Rattus norvegicus; assay: Toxicity in diabetic ZDF rat assessed as increase in cyclin D1 mRNA levels in colon administered at 130 mg/kg/day infused over 20 hrs; type: organism-based; conditions: in vivo
[11] = biological target: Casein kinase I isoform epsilon (Homo sapiens, UniProt P49674); assay: Inhibition of human CK1epsilon using biotin peptide substrate after 1 hr by scintillation counting method
[12] = Clearance in iv dosed diabetic ZDF rat; type: ADME, organism-based; conditions: in vivo
Method in brief: (§1)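 ZDF (fa/fa) rats dosed intravenously; clearance and steady-state volume of distribution derived from plasma concentration–time data.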

[13] = system: Rattus norvegicus; assay: Effect on plasma insulin level in obese ZDF fa/fa rat at 30 mg/kg dosed at 4.5 and 0.5 hrs prior to oral glucose challenge measured at -45 mins (reference value: 6.9 +/- 0.3 ng/ml); type: ADME, organism-based; conditions: in vivo
[14] = system: Rattus norvegicus; assay: Toxicity in diabetic ZDF rat assessed as increase in cyclin D1 mRNA levels in brain administered at 130 mg/kg/day infused over 20 hrs; type: organism-based; conditions: in vivo
[15] = biological target: Angiopoietin-1 receptor (Homo sapiens, UniProt Q02763)
[16] = system: Mus musculus; assay: Effect on insulin level in diabetic ob/ob mouse administered at 30 mg/kg, po measured post glucose challenge; type: ADME, organism-based; conditions: in vivo
Method in brief: (§2)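 ob/ob mice aged 9–10 weeks, 6–8 per group, given an oral glucose tolerance test with oral dosing at −4.5 and −0.5 h (vehicle captisol). Plasma glucose and insulin were measured after the glucose challenge. Values are mean ± SEM.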

[17] = system: Mus musculus; assay: Effect on urine glucose levels in diabetic db/db mouse administered orally at 4.5 and 0.5 hrs prior to oral glucose challenge; type: ADME; conditions: in vivo
[18] = organism: Mus musculus; assay: Effect on insulin levels in streptozotocin-treated mouse fed with high fat diet; type: ADME; conditions: in vivo
Method in brief: (§3)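 Mice on a high-fat diet with intermittent streptozotocin were dosed orally at −4.5 and −0.5 h before oral glucose challenge. Post-challenge glucose AUC and insulin were measured.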

[19] = Volume of distribution at steady state in iv dosed diabetic ZDF rat; type: ADME, organism-based; conditions: in vivo, read-out: Vdss; method in brief: as §1
[20] = system: Rattus norvegicus; assay: Effect on plasma glucose levels in lean ZDF fa/fa rat administered at 30 mg/kg dosed at 4.5 and 0.5 hrs prior to oral glucose challenge by oral glucose tolerance test; type: ADME, organism-based; conditions: in vivo
[21] = system: Rattus norvegicus; assay: Toxicity in diabetic ZDF rat assessed as increase in beta-catenin mRNA levels in liver administered at 130 mg/kg/day infused over 20 hrs; type: organism-based; conditions: in vivo
[22] = system: Rattus norvegicus; assay: Toxicity in diabetic ZDF rat assessed as increase in cyclin D1 mRNA levels in adipose tissue administered at 130 mg/kg/day infused over 20 hrs; type: organism-based; conditions: in vivo
[23] = system: Mus musculus; assay: Effect on insulin level in diabetic db/db mouse at 30 mg/kg administered at 4.5 and 0.5 hrs prior to oral glucose challenge; type: ADME, organism-based; conditions: in vivo
Method in brief: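 db/db mice, 6–8 per group, fasted ~6 h (food removed 3 h before prebleed), dosed orally at −4.5 and −0.5 h relative to oral glucose (vehicle 10% captisol). Tail-snip blood glucose was read by glucometer or analyzer; plasma insulin was measured by ELISA.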

[24] = system: Rattus norvegicus; assay: Reduction in plasma insulin level in diabetic ZDF fa/fa rat at 30 mg/kg, po administered as single dose measured after 60 mins; type: ADME, organism-based; conditions: in vivo, 1 h
Method in brief: (§4)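 Twelve-week-old male ZDF (fa/fa) rats with fasted basal glucose of 500–550 mg/dL, food removed 3–4 h before dosing. A single oral dose was given with vehicle 15% captisol. Plasma glucose and insulin were measured from serial tail-snip bleeds, n = 8/group, mean ± SEM.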

[25] = system: Rattus norvegicus; assay: Effect on plasma insulin level in obese ZDF fa/fa rat at 30 mg/kg dosed at 4.5 and 0.5 hrs prior to oral glucose challenge measured at 25 mins (reference value: 8.5 +/- 0.7 ng/ml); type: ADME, organism-based; conditions: in vivo
[26] = system: Rattus norvegicus; assay: Effect on plasma insulin level in lean ZDF fa/fa rat at 30 mg/kg dosed at 4.5 and 0.5 hrs prior to oral glucose challenge measured at -45 mins (reference value: 0.2 +/- 0.1 ng/ml); type: ADME, organism-based; conditions: in vivo
[27] = AUC in po dosed diabetic ZDF rat; type: ADME, organism-based; conditions: in vivo
[28] = system: Rattus norvegicus; assay: Effect on plasma insulin level in diabetic ZDF fa/fa rat assessed as plasma insulin levels at 5 mg/kg, iv prime dose with continuous infusion at 64 ug/kg/min for 4 days (reference value: 3.9 +/- 0.6 ng/ml); type: ADME, organism-based; conditions: in vivo, 96 h
[29] = system: Rattus norvegicus; assay: Effect on plasma insulin level in lean ZDF fa/fa rat at 30 mg/kg dosed at 4.5 and 0.5 hrs prior to oral glucose challenge measured at -250 mins (reference value: 0.2 +/- 0.1 ng/ml); type: ADME, organism-based; conditions: in vivo
[30] = Stability in human liver microsomes assessed as half life; type: ADME, microsome
[31] = Oral bioavailability in diabetic ZDF rat; type: ADME, organism-based; conditions: in vivo
[32] = Oral bioavailability in diabetic ZDF fa/fa rat at 8 mg/kg administered 4.5 and 0.5 hrs prior to oral glucose challenge; type: ADME, organism-based; conditions: in vivo
[33] = system: Rattus norvegicus; assay: Effect on plasma insulin level in obese ZDF fa/fa rat at 30 mg/kg dosed at 4.5 and 0.5 hrs prior to oral glucose challenge measured at 60 mins (reference value: 7.8 +/- 0.8 ng/ml); type: ADME, organism-based; conditions: in vivo
[34] = system: Rattus norvegicus; assay: Effect on plasma insulin level in obese ZDF fa/fa rat at 30 mg/kg dosed at 4.5 and 0.5 hrs prior to oral glucose challenge measured at -250 mins (reference value: 7.2 +/- 0.6 ng/ml); type: ADME, organism-based; conditions: in vivo
[35] = Cmax in po dosed diabetic ZDF rat; type: ADME, organism-based; set-up: route oral; conditions: in vivo
[36] = system: Rattus norvegicus; assay: Toxicity in diabetic ZDF rat assessed as increase in beta-catenin mRNA levels in lungs administered at 130 mg/kg/day infused over 20 hrs; type: organism-based; conditions: in vivo
[37] = system: Rattus norvegicus; assay: Toxicity in diabetic ZDF rat assessed as increase in cyclin D1 mRNA levels in lung administered at 130 mg/kg/day infused over 20 hrs; type: organism-based; conditions: in vivo
[38] = system: Rattus norvegicus; assay: Antidiabetic activity in diabetic ZDF fa/fa rat assessed as reduction in plasma glucose AUC at 8 mg/kg administered 4.5 and 0.5 hrs prior to oral glucose challenge by oral glucose tolerance test; type: functional; set-up: scale not given: the % may be the effect or the level left
Method in brief: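 Obese 10-week-old ZDF (fa/fa) rats, n = 8/group, fasted overnight, given 8 mg/kg orally at 4.5 and 0.5 h before oral glucose challenge. Efficacy is the percent reduction in plasma glucose AUC versus untreated animals. Formulations were 15% captisol, 1% CMC or water with pH adjusted.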

[39] = system: Rattus norvegicus; assay: Antidiabetic activity in 12 weeks old obese ZDF fa/fa rat assessed as increase in plasma glucose disposal at 30 mg/kg dosed at 4.5 and 0.5 hrs prior to oral glucose challenge by oral glucose tolerance test; type: functional, organism-based
[40] = system: Mus musculus; assay: Antiobesity activity in diabetic […] mouse assessed as improvement in glucose tolerance administered at 30 mg/kg, po measured post glucose challenge by oral glucose tolerance test relative to control; type: functional, organism-based; method in brief: as §2
[41] = system: Rattus norvegicus; assay: Antihyperglycemic activity in diabetic ZDF fa/fa rat assessed as plasma glucose levels at 30 mg/kg, po administered as single dose measured after 60 mins (reference value: 500 to 550 mg/dl); type: functional; method in brief: as §4
[42] = Inhibition of human GSK3 using biotin-CREB peptide substrate after 1 hr by scintillation counting method
[43] = Inhibition of GSK3 expressed in CHO-IR cells expressing human insulin receptor assessed as glycogen synthase activation after 30 mins by filter paper assay; type: cell-based, Cavia porcellus
[44] = system: Mus musculus; assay: Antiobesity activity in diabetic […] mouse assessed as improvement in glucose tolerance administered at 30 mg/kg, po measured post glucose challenge and measured after 20 hrs post compound dose by oral glucose tolerance test relative to control; type: functional, organism-based
[45] = system: Rattus norvegicus; assay: Antihyperglycemic activity in diabetic ZDF fa/fa rat assessed as plasma glucose levels at 5 mg/kg, iv prime dose with continuous infusion at 64 ug/kg/min for 4 days (reference value: 223 +/- 18 mg/dL); type: functional
[46] = organism: Mus musculus; assay: Antidiabetic activity in streptozotocin-treated mouse fed with high fat diet assessed as reduction in post-challenge glucose AUC; type: functional; set-up: scale not given: the % may be the effect or the level left; method in brief: as §3
[47] = Inhibition of human DNA-dependent protein kinase using PI as substrate after 1 hr by scintillation counting method
[48] = Inhibition of human phosphatidylinositol (PI) 3-kinase using PI as substrate after 1 hr by scintillation counting method
[49] = system: Mus musculus; assay: Antidiabetic activity in diabetic db/db mouse assessed as reduction in plasma glucose AUC administered orally at 4.5 and 0.5 hrs prior to oral glucose challenge by oral glucose tolerance test; type: functional
Method in brief: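 db/db mice, 6–8 per group, fasted ~6 h, dosed orally at 30 mg/kg at −4.5 and −0.5 h before oral glucose challenge. Efficacy is the percent reduction in plasma glucose AUC versus untreated animals. Vehicle was 15% captisol, 1% CMC or pH-adjusted water.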

[50] = Inhibition of rat AMP kinase using SAMS peptide substrate in the presence of AMP after 1 hr by scintillation counting method
Method in brief: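 Kinase buffer: 50 mmol/L Tris-HCl pH 7.5, 10 mmol/L MgCl2, 1 mmol/L EGTA, 1 mmol/L DTT, 25 mmol/L β-glycerophosphate, 1 mmol/L NaF, 0.01% BSA. It contained kinase, peptide substrate and activators. Compound was added in DMSO with 1 μmol/L final ATP. PKC-ζ, AMPK and pdk1 were commercial enzymes.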

[51] = Inhibition of human phosphodiesterase 3 using cAMP substrate after 20 mins by scintillation counting

Angiopoietin-1 receptor, sequence (Q02763 whole entry): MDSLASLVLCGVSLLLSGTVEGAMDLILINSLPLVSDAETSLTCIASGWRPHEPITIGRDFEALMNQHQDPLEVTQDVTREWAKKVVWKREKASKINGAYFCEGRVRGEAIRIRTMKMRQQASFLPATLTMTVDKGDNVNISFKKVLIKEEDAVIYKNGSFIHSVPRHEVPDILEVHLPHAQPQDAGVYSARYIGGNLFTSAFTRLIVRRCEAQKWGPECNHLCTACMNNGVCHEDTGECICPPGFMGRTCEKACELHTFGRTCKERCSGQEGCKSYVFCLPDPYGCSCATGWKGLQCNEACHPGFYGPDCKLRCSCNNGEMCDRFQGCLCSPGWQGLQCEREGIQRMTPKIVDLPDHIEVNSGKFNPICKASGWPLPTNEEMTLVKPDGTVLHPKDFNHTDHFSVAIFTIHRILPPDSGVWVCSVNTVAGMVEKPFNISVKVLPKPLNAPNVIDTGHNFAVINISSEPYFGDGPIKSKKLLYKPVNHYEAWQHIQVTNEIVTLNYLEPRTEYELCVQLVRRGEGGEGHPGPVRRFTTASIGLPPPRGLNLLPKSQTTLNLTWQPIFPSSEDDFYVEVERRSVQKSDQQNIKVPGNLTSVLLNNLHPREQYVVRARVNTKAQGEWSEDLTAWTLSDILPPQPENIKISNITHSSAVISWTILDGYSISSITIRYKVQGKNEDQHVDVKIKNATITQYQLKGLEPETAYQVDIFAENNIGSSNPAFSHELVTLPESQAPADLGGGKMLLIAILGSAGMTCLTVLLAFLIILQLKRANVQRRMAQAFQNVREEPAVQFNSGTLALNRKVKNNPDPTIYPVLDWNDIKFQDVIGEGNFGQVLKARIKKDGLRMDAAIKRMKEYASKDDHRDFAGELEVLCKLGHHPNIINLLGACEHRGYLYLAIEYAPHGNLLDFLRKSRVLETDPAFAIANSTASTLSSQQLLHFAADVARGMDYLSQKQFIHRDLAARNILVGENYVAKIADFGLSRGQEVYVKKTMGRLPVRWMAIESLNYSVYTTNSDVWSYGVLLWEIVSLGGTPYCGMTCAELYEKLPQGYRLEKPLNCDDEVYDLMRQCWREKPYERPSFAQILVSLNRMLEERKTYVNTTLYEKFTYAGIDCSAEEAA
Casein kinase I isoform epsilon, sequence (P49674 whole entry, canonical isoform): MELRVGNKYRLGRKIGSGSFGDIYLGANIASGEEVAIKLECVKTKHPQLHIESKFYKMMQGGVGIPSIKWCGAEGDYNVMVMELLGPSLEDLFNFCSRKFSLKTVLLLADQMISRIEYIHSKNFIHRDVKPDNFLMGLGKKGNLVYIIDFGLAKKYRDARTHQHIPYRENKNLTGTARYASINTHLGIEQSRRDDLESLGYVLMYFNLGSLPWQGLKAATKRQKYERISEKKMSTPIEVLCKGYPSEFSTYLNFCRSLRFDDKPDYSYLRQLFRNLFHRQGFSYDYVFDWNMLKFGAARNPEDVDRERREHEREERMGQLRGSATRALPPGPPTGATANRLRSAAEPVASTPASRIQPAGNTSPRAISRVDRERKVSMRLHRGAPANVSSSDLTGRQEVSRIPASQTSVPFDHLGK

half-life [2]: 1.53 h
half-life [4]: 1.53 to 1.63 h
Activity [5]: 0.4 ng/mL
concentration at 20 min [8]: 15 µg/mL
Activity [9]: 0.6 ng/mL
IC50 [11]: > 5 µM
clearance [12]: 2.58 L/h/kg
Activity [13]: 5.3 ng/mL
IC50 [15]: > 5 µM
Vd [19]: 3.6 L/kg
Activity [25]: 4.8 ng/mL
Activity [26]: 0.3 ng/mL
AUC [27]: 1.42 µg·h/mL
Activity [28]: 3.1 ng/mL
Activity [29]: 0.3 ng/mL
half-life [30]: 1.82 h
bioavailability [31]: 36 to 43%
bioavailability [32]: 36%
Activity [33]: 5.2 ng/mL
Activity [34]: 6.3 ng/mL
Cmax [35]: 0.4 µg/mL
SMILES: Cc1c[nH]c(-c2cnc(NCCNc3ccc(C#N)cn3)nc2-c2ccc(Cl)cc2Cl)n1 [LADUVIGLUSIB]
Activity [1]: Non-Toxic
Activity [3]: Non-Toxic
Activity [6]: Non-Toxic
Activity [7]: Non-Toxic
Activity [10]: Non-Toxic
Activity [14]: Non-Toxic
Activity [16]: Toxic
Activity [17]: Non-Toxic
Activity [18]: Toxic
Activity [20]: Non-Toxic
Activity [21]: Non-Toxic
Activity [22]: Non-Toxic
Activity [23]: Non-Toxic
Activity [24]: Toxic
Activity [36]: Non-Toxic
Activity [37]: Non-Toxic

IC50 [42]: 0.005 µM
EC50 [43]: 0.77 µM
IC50 [47]: > 10 µM
IC50 [48]: > 10 µM
IC50 [50]: > 10 µM
Ki [51]: 8.3 µM
SMILES: Cc1cnc(-c2cnc(NCCNc3ccc(C#N)cn3)nc2-c2ccc(Cl)cc2Cl)[nH]1 [LADUVIGLUSIB]
Activity [38]: 38%
Activity [39]: Active
Activity [40]: Active
Activity [41]: >=150 mg/dl
Activity [44]: Active
Activity [45]: 116 mg/dL
Activity [46]: 53%
Activity [49]: Dose-dependent effect
